Assays:
[1] = system: cardiovascular and respiratory functions of rats; assay: Non-invasive measurement of cardiovascular and respiratory functions; type: in vivo; details: rat
Summary of the method: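 Anaesthetised rats had the neck trimmed for a size-matched collar sensor of a non-invasive pulse oximeter. Recorded heart rate, pulse distention (local blood flow), breath rate and oxygen saturation after test compound or SBECD vehicle. Monitored 60-600 min; maximal signal deflection taken; 1-4 animals per dose.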

NM2B = NM2B (Homo sapiens, UniProt P35580); assay: Actin-activated steady-state ATPase inhibition, NM2B; type: biochemical; details: even at extremely high concentrations
Chain of NM2B (P35580 1-782): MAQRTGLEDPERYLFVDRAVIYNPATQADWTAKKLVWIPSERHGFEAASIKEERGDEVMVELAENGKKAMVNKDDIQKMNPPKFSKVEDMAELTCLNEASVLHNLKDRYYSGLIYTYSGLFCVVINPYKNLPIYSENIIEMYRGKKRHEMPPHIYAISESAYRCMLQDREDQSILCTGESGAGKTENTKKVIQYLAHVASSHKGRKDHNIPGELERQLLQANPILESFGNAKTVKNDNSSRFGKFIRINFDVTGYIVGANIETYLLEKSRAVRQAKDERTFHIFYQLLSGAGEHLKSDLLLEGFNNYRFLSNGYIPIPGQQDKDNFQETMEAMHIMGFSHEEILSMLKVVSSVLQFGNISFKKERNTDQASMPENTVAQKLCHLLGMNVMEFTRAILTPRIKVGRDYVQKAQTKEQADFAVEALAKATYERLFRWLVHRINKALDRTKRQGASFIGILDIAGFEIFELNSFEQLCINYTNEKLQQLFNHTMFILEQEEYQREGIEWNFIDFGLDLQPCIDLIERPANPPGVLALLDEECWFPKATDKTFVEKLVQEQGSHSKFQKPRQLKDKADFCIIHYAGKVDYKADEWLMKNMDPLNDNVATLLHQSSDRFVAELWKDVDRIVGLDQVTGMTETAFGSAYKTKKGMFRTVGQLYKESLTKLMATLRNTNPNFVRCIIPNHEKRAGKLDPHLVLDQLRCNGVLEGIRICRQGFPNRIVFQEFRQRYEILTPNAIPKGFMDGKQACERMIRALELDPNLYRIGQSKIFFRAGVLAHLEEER
Summary of the method: (§1)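 Steady-state actin-activated ATPase measured by NADH-PK/LDH coupled assay at 25°C for 15 min. Buffer: 10 mM MOPS pH 7.0, 4 mM MgCl2, 2 mM β-mercaptoethanol, with 0.5 mM ATP, 25 μM F-actin, 1 mM PEP, 200 μM NADH and 2% PK/LDH. NADH decrease followed at 340 nm; activity taken from linear regression of absorbance over time. Inhibitor added at varied concentrations in DMSO (1% final).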

[2] = target: fast skeletal myosin-2 isoforms isolated from rabbit psoas muscle (Oryctolagus cuniculus, UniProt Q28641); assay: Actin-activated steady-state ATPase inhibition, rabbit psoas skeletal myosin; type: biochemical
Chain of fast skeletal myosin-2 isoforms isolated from rabbit psoas muscle (Q28641 1-813): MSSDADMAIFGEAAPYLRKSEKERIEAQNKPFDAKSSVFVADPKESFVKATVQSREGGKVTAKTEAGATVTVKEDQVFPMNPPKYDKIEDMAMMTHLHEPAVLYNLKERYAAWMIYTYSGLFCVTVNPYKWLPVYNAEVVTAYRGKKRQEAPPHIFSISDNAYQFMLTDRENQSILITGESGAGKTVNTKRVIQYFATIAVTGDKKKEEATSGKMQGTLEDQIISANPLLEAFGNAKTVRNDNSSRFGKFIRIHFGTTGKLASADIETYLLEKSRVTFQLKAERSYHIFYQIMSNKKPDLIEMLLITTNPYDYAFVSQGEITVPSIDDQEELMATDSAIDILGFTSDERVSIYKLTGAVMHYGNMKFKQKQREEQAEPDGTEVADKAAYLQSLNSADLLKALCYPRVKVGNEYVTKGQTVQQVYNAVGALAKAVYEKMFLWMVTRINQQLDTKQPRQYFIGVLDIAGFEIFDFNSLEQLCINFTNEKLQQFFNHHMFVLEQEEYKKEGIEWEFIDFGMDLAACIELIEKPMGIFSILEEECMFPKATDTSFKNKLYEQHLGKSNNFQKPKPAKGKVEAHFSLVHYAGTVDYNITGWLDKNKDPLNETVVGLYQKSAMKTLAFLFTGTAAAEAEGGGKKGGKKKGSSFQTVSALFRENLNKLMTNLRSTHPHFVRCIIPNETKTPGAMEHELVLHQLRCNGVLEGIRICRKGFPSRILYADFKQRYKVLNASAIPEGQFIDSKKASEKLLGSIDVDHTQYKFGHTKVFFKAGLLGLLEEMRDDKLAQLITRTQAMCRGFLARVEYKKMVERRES
Chain of fast skeletal myosin-2 isoforms isolated from rabbit psoas muscle (P02602 52-192 partner): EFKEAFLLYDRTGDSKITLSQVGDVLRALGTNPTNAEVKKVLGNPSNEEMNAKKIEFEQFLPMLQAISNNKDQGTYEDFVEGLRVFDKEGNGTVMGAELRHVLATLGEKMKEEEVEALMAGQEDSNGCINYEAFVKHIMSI
Summary of the method: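 Rabbit psoas S1 made by α-chymotrypsin digestion (0.25 mg/ml, 10 min, 25°C), stopped with 3 mM PMSF, then purified on MonoS. Assayed by NADH-PK/LDH coupled ATPase at 25°C for 15 min: 0.5 mM ATP, 25 μM F-actin, 10 mM MOPS pH 7.0, 4 mM MgCl2. Rate read at 340 nm by linear regression; inhibitor at varied concentrations, 1% DMSO.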

[3] = system: skeletal myosin samples from m.soleus; assay: Actin-activated ATPase inhibition, human m. soleus biopsy myosin; type: biochemical; details: patient-derived biopsy; 28% fast isoforms
[4] = system: human adult lung (hLFa) fibroblast; assay: CyQUANT LDH Cytotoxicity assay, lung fibroblasts; type: cell-based; details: 20 μM and 50 μM, 48 and 120 hours
Summary of the method: (§2)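 LDH release (CyQUANT kit, per manufacturer) from human adult dermal and lung fibroblasts. Cells exposed to 20 or 50 μM test compound for 48 and 120 h.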

[5] = target: human non-muscle myosin-2C (NM2C) (Homo sapiens, UniProt Q7Z406); assay: Actin-activated steady-state ATPase inhibition, NM2C wild type; type: biochemical; details: wild-type form
Chain of human non-muscle myosin-2C (NM2C) (Q7Z406 1-799): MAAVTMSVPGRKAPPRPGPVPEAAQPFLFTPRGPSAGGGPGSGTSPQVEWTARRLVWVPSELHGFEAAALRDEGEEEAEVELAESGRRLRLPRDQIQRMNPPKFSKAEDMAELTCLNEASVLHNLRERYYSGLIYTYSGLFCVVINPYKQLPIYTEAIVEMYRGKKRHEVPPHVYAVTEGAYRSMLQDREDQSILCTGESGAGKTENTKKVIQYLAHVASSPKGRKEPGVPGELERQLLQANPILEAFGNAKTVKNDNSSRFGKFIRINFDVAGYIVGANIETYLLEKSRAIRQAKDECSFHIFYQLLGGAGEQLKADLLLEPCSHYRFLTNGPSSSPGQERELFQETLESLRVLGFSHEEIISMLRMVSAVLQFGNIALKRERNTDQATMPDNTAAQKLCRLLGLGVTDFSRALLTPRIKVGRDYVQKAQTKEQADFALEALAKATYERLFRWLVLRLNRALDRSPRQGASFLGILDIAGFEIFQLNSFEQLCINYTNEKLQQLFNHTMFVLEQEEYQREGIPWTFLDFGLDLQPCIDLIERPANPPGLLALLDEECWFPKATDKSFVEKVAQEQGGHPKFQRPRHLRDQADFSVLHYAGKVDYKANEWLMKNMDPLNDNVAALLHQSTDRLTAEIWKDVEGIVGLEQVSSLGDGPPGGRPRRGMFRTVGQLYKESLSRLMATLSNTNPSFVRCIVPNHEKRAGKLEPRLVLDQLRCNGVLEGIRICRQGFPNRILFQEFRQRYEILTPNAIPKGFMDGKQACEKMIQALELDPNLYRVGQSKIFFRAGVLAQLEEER
Summary of the method: as §1

[6] = system: human adult dermal fibroblast (hDFa); assay: CyQUANT LDH Cytotoxicity assay, dermal fibroblasts; type: cell-based; details: 20 μM and 50 μM, 48 and 120 hours
Summary of the method: as §2

[7] = target: slow skeletal/β-cardiac myosin isolated from left ventricle of porcine heart (Sus scrofa, UniProt P79293); assay: Actin-activated steady-state ATPase inhibition, porcine cardiac myosin; type: biochemical; details: even at extremely high concentrations
484 kinases = assay: SelectScreen Kinase Profiling panel; type: biochemical, human; details: 5 μM
Summary of the method: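 Outsourced SelectScreen panel of wild-type and common mutant human kinases; test compound at 5 μM. Mean ± SEM, n = 2.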

TA98 = assay: Ames MPF reverse mutagenicity assay, TA98; type: cell-based, S.typhimurium; details: absence and presence of rat liver S9 fraction
Summary of the method: (§3)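 Ames MPF reverse mutagenicity run per kit instructions on Salmonella TA98 and TA100. Each strain tested without and with phenobarbital/β-naphthoflavone-induced rat liver S9 fraction.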

[8] = system: skeletal myosin samples from m.vastus lateralis; assay: Actin-activated ATPase inhibition, human m. vastus lateralis biopsy myosin; type: biochemical; details: patient-derived biopsies; 56% fast isoforms
[9] = system: rat hindleg isometric force; assay: Isometric force measurement of rat hindleg; type: in vivo
[10] = system: spastic rats after pyramidal tract lesion; assay: Spastic cerebral palsy rat model, cylinder assay; type: in vivo; details: Rat-B and C, three and five hours after oral 20 mg/kg treatment
[11] = target: expressed human β-cardiac myosin (Homo sapiens, UniProt P12883); assay: Actin-activated steady-state ATPase inhibition, expressed human β-cardiac myosin; type: biochemical
Chain of expressed human β-cardiac myosin (P12883 85-778 limits assumed): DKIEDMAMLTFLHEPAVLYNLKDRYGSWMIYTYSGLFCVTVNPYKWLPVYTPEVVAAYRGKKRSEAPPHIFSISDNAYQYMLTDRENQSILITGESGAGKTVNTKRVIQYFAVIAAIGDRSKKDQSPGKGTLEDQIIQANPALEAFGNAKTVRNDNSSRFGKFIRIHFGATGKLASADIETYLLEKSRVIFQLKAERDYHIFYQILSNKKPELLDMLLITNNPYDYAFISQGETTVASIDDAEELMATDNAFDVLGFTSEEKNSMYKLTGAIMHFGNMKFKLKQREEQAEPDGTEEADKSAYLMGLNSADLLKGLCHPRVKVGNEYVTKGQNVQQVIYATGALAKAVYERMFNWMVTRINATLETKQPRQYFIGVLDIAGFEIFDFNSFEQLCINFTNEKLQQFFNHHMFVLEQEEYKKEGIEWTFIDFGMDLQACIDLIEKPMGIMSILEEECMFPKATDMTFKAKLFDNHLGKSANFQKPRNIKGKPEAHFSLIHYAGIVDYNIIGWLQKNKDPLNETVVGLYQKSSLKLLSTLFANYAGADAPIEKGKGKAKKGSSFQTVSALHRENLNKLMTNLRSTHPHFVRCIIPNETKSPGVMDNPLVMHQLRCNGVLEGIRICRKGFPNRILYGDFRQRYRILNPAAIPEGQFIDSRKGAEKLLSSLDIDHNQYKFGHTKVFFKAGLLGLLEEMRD
Chain of expressed human β-cardiac myosin (P08590 whole entry partner): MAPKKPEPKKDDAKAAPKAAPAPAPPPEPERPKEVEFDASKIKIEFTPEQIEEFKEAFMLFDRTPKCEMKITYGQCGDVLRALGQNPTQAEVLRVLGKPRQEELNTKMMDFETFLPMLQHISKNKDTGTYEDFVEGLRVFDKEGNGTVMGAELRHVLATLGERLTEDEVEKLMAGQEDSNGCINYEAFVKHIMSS
Summary of the method: as §1

hERG potassium channel = hERG potassium channel (Homo sapiens, UniProt Q12809); assay: Predictor hERG Fluorescence Polarization Assay; type: binding; details: up to 5 μM
Summary of the method: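 Outsourced hERG fluorescence-polarisation binding assay, test compound up to 5 μM. Mean ± SEM, n = 2.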

NM2A = NM2A (Homo sapiens, UniProt P35579); assay: Actin-activated steady-state ATPase inhibition, NM2A; type: biochemical; details: even at extremely high concentrations
Chain of NM2A (P35579 1-775): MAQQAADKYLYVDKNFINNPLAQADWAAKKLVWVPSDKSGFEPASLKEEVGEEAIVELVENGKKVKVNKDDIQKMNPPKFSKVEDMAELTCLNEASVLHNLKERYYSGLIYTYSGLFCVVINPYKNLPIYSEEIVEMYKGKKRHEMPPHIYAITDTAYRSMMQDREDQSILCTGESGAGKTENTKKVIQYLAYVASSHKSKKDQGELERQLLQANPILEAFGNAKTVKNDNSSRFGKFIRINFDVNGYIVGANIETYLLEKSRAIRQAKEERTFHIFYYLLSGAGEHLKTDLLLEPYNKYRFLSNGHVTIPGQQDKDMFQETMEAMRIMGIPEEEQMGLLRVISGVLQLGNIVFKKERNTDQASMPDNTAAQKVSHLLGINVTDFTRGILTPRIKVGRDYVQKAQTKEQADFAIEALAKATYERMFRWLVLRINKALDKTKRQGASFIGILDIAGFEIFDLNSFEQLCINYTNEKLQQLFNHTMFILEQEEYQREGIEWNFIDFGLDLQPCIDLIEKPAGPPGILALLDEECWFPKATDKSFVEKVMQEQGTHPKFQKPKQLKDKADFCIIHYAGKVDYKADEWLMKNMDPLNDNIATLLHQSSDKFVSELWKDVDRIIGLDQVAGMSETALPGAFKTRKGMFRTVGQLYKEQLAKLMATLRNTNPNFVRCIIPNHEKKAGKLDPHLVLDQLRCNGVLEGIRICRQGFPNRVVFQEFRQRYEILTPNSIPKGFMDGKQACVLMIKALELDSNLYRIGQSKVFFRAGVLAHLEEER
Summary of the method: as §1

[12] = system: spastic rats after pyramidal tract lesion; assay: Spastic cerebral palsy rat model, open-field gait analysis; type: in vivo; details: for ratio of left turns: Rat-A, 15% before
Summary of the method: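 Spasticity induced in rats by stereotaxic injection of 15 μl ethanol into the left pyramidal tract (ML −0.8, AP −10, DV 9.7 mm from dura). Rats filmed for 15 min in an 80×80 cm open field with transparent floor, with deep-learning 3D paw tracking. Gait parameters Z-scored and run through PCA. Falls and cramps normalised to distance. Oral 15 or 20 mg/kg; recorded before and 1-21 h after dosing.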

Caco-2 = Caco-2 permeability assay; type: in vitro ADME; details: faster transfer in the absorptive direction over the excretive direction
Summary of the method: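 Outsourced Caco-2 permeability, measured apical-to-basolateral and basolateral-to-apical, in the presence of two transporter inhibitors. Mean ± SD, n = 2.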

TA100 = assay: Ames MPF reverse mutagenicity assay, TA100; type: cell-based, S.typhimurium; details: absence and presence of rat liver S9 fraction
Summary of the method: as §3

[13] = system: 23 human hormone nuclear receptors (HNR); assay: SelectScreen Nuclear Receptor Profiling; type: binding; details: 5 μM; 23 receptors
Summary of the method: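 Outsourced SelectScreen binding profile on 23 human hormone nuclear receptors; test compound at 5 μM. Mean ± SEM, n = 2.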

[14] = target: β-cardiac myosin isolated from human heart left ventricle (Homo sapiens, UniProt P12883); assay: Actin-activated ATPase inhibition, human heart left ventricle myosin; type: biochemical
Chain of β-cardiac myosin isolated from human heart left ventricle (P12883 85-778 limits assumed): as the sequence (P12883 85-778 limits assumed) above
Chain of β-cardiac myosin isolated from human heart left ventricle (P08590 whole entry partner): as the sequence (P08590 whole entry partner) above
Summary of the method: as §1

[15] = system: 186 different human G-protein-coupled-receptors (GPCRs); assay: gpcrMAX panel; type: cell-based; details: 5 μM; 186 GPCRs
Summary of the method: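 gpcrMAX service panel of 186 human GPCRs from 60 families, read in both agonist and inhibition modes; test compound at 5 μM. Mean ± SEM, n = 2.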

smooth muscle myosin-2 = smooth muscle myosin-2 (Gallus gallus, UniProt P10587); assay: Actin-activated steady-state ATPase inhibition, smooth muscle myosin; type: biochemical, chicken; details: even at extremely high concentrations
Summary of the method: as §1

NM2C^F490L variant = NM2C^F490L variant (Homo sapiens, UniProt Q7Z406, F490L); assay: Actin-activated steady-state ATPase inhibition, NM2C F490L variant; type: biochemical; details: expressed variant
Chain of NM2C^F490L variant (Q7Z406 1-799 F490L): as the sequence (Q7Z406 1-799) above, with F490L counted along it
Summary of the method: as §1

[16] = Concentration measurement from tissue samples; type: in vivo; details: rat
Summary of the method: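 Male Wistar rats (200-250 g) dosed i.p. or orally, over-anaesthetised; tissues collected and frozen at −80°C. Extracts chloroform-dried, taken up in 50/50 water-acetonitrile, sonicated, centrifuged, then ultracentrifuged (60,000 rpm, 10°C, 60 min). HPLC-MS on RP-18 column, isocratic 50% H2O (0.1% TFA)/50% ACN (0.09% TFA), 0.5 ml/min. Quantified from 400 nm peak area against a calibration curve.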

Cc1ccc2c(c1)C(=O)[C@]1(O)CCN(c3ccc(N)cc3)C1=N2 [AmBleb, para-aminoblebbistatin, reference compound]
time to death due to heart failure ([1]; 16 mg/kg): ≤ 15 min

Cc1cc2c(s1)N=C1N(c3ccc(N4CCOCC4)cc3)CC[C@@]1(O)C2=O [MPH-220]
ATPase activity inhibition of NM2B (NM2B): did not inhibit | ATPase inhibition of fast skeletal myosin (selectivity, in words) [2]: selective inhibition | ATPase inhibition of m.soleus myosin sample [3]: 29% | cytotoxicity (LDH) [4]: not toxic | ATPase activity inhibition of NM2C [5]: not inhibited | cytotoxicity (LDH) [6]: not toxic | ATPase activity inhibition of cardiac myosin [7]: did not inhibit | kinase inhibition (484 kinases): ≤ 20% | mutagenicity, frameshift (TA98) (TA98): Lack of mutagenicity | ATPase inhibition of m.vastus lateralis myosin sample [8]: 70% | isometric force decrease τi.p. ([9]; 18 mg/kg, intraperitoneal injection in 200 μl DMSO, anesthetized rats): 34 min | leg phase before force decrease, corresponding to absorption ([9]; 18 mg/kg, oral in 30% SBECD): 17 min | isometric force decrease τp.o. ([9]; 18 mg/kg, orally through gavage tube in 30% SBECD, anesthetized rats): 53 min | persistence of decreased force ([9]; rat hindleg, oral treatment): more than 10 hours | standing up in the cylinder, wall touches with both forepaws [10]: same number of events as their healthy littermates | effect on cardiovascular and respiratory functions ([1]; 18 mg/kg): neither 13 mg/kg MPH-188 (H) nor 18 mg/kg MPH-220 (I) had any significant effect | cardiac and respiratory functions versus excipient control ([1]; 10-hour experiments under anesthesia): neither cardiac nor respiratory functions differed significantly | maximum decrease in heart rate and blood flow parameters ([1]; 10-hour-long anesthesia): ≤ 25% | cardiac function ([1]; concentration range effective in force relaxation): not perturbed | ATPase activity inhibition of expressed human β-cardiac myosin [11]: essentially unaffected | hERG potassium channel inhibition (hERG potassium channel): did not observe inhibition | ATPase activity inhibition of NM2A (NM2A): did not inhibit | ratio of left turns ([12]; 40 minutes after 15 mg/kg treatment): 38% | ratio of left turns ([12]; three hours after 15 mg/kg treatment): 51% | relative frequency of random falling and spontaneous cramping ([12]; Rat-C, 20 mg/kg, open field test): decreased drastically | persistence of enhanced gait functions ([12]; Rat-D, 20 mg/kg): persistent for five hours | PC1 scores (major gait component) ([12]; global PCA, 20 mg/kg oral): significantly decreased | time of maximal effect on PC1 scores ([12]; global PCA, 20 mg/kg oral): 3 h | Caco-2 permeability (Caco-2): highly permeable | mutagenicity, base-pair substitution (TA100) (TA100): Lack of mutagenicity | effect on hormone nuclear receptors [13]: remained unaffected | ATPase inhibition of human heart left ventricle β-cardiac myosin (in words) [14]: unaffected | GPCR inhibition or activation [15]: ≤ 30% | ATPase activity inhibition of smooth muscle myosin-2 (smooth muscle myosin-2): did not inhibit | ATPase sensitivity of NM2C F490L variant (NM2C^F490L variant): became sensitive | concentration in the diaphragm [16]: much lower compared to other striated muscle samples | concentration in the liver [16]: only temporarily elevated | concentration in target muscles relative to the inhibitory constant [IC50] ([16]; after 3 hours): 10 fold | elimination from blood and other tissues ([16]; after 3 hours): completely eliminated | concentration in cardiac tissue ([16]; high doses (up to 130 mg/kg)): 3000 to 7000 nM | accumulation in skeletal muscle samples over other tissues ([16]; versus brain, heart, kidney and blood): few-fold accumulation

Cc1ccc2c(c1)C(=O)C1(O)CCN(c3ccccc3)C1=N2 (stereo not drawn) [blebbistatin, reference compound]
ATPase inhibition of m.vastus lateralis myosin sample [8]: more than 90% | ATPase activity inhibition of expressed human β-cardiac myosin [11]: completely blocked | ATPase activity reduction of human cardiac myosin sample ([14]; human heart left ventricle): more than 90%

From PMC7596007 (Cell, 2020)
